Usually IC50 stands for the midpoint of a concentration-inhibition curve.

Drawing on ChEMBL document CHEMBL3758106, “Antitumor Activity of Americanin A Isolated from the Seeds of Phytolacca americana by Regulating the ATM/ATR Signaling Pathway and the Skp2-p27 Axis in Human Colon Cancer Cells” (J Nat Prod, 2015), this text covers Activity, IC50 and inhibition for 1 compound.

Calls of active or inactive are those of the source. The calls are words filed in the database; no cut-off is given here.

A short description of data set [1]: Downregulation of phosphorylated cyclin B1 at Ser147 expression in human HCT116 cells at 7.5 to 30 uM after 24 hrs by Western blot analysis. Type of data set: functional, cell-based. The following applies: HCT-116. In a few lines: (§1)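 HCT116 cells exposed 24 h in complete medium; lysed in RIPA buffer (pH 8.0), protein by BCA, equal loads run on 8–13% SDS-PAGE, PVDF transfer, blocked in 5% BSA/TBST, primary antibodies overnight at 4 °C, HRP secondaries 2 h RT, ECL detection; β-actin as loading control.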

The test system of data set [2] is HCT-116. The experiment in a line: Induction of reactive oxygen species in human HCT116 cells at 30 uM after 48 hrs by DCFH-DA staining-based flow cytometric analysis in presence of NAC (reference value: 5.1%). The format is functional. In a few lines: (§2)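 HCT116 cells seeded overnight, then exposed to test compounds, alone or with NAC, for 48 h in complete medium. Loaded with 20 μM DCFH-DA for 30 min; intracellular ROS in 20 000 cells per group read by flow cytometry as histograms.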
On the technique in general: In flow cytometry, cells or beads pass a laser one at a time.

Data set [3] in a line: Upregulation of phosphorylated ATM expression in human HCT116 cells at 1 hr by Western blot analysis. The format is functional, cell-based. The settings on record: HCT-116. (A western blot detects proteins with antibodies after separation by electrophoresis.)
Data set [4] relates to Mus musculus. The experiment in a line: Toxicity in nude mouse at 5 to 10 mg/kg, ip administered 3 times per week measured on day 41. Type of data set: organism-based. The following applies: in vivo. In short, it runs like this: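 Nude mice implanted s.c. in the flank with 2 × 10^6 HCT116 cells. Once tumors reached about 120 mm3, mice were randomized, six per group, to vehicle or compound at 5 or 10 mg/kg ip (200 μL) three times weekly; irinotecan 10 mg/kg ip once weekly as reference. Body weight recorded twice weekly to assess toxicity; study ended day 41.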

The test system of data set [5] is HCT-116. The experiment in a line: Increase in p27 expression in human HCT116 cells after 24 hrs by western blot analysis. The format is functional, cell-based. In short, it runs like this: as §1
The nature of data set [6]: Upregulation of p53 expression in human HCT116 cells at 7.5 to 30 uM after 24 hrs by Western blot analysis. Type of data set: functional, cell-based. The settings on record: HCT-116.
Data set [7] concerns HCT-116. The experiment in a line: Induction of cell cycle arrest in human HCT116 cells assessed as accumulation at G2/M phase at 15 uM after 48 hrs by propidium iodide staining-based flow cytometric analysis in presence of RNase A (reference value: 19.7%). The format is functional.
Data set [8] concerns HCT-116. Put plainly: Induction of morphological change in human HCT116 cells assessed as loss of contact with surface of culture dish at 30 uM after 24 to 48 hrs by phase contrast microscopic analysis. The format is functional, cell-based. In short, it runs like this:
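HCT116 cells incubated with compound for 24 h, then viewed and photographed under phase-contrast microscopy; also examined at 48 h.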

A short description of data set [9]: Antiproliferative activity against human HCT15 cells after 24 to 72 hrs by SRB assay. The format is functional, cell-based. The settings on record: HCT-15. In short, it runs like this:
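Cells grown in 96-well plates (RPMI 1640; MRC-5 in MEM, 10% FBS, antibiotics) with compound […]; fixed in 10% TCA 30 min at 4 °C, stained 0.4% SRB in 1% acetic acid 1 h, dye dissolved in 10 mM Tris pH 10.0, A515 read; viability as % of solvent control, IC50 by nonlinear regression; mean of three independent experiments.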
On the technique in general: In SRB staining, fixed cells bind dye roughly in proportion to their protein.

The nature of data set [10]: Decrease in phosphorylated p27 expression at Thr187 in human HCT116 cells after 24 hrs by western blot analysis. Type of data set: functional, cell-based. The following applies: HCT-116. In short, it runs like this:
as §1

Data set [11] has as its system HCT-116. Put plainly: Induction of cell cycle arrest in human HCT116 cells assessed as accumulation at sub-G1 phase at 30 uM after 48 hrs by propidium iodide staining-based flow cytometric analysis in presence of RNase A (reference value: 6.5%). The format is functional.
Data set [12] is described as follows: Upregulation of ATR expression in human HCT116 cells up to 24 hrs at 1 hr by Western blot analysis. Type of data set: functional, cell-based. The settings on record: HCT-116.
Data set [13] deals with HCT-116. The experiment in a line: Induction of cell cycle arrest in human HCT116 cells assessed as accumulation at sub-G1 phase at 15 uM after 48 hrs by propidium iodide staining-based flow cytometric analysis in presence of RNase A (reference value: 6.5%). The format is functional.
Data set [14] concerns HCT-116. The experiment in a line: Induction of reactive oxygen species in human HCT116 cells after 48 hrs by DCFH-DA staining-based flow cytometric analysis. The format is functional, cell-based. In short, it runs like this:
as §2

For data set [15], the target named is Tumour suppressor p53/oncoprotein Mdm2 (Homo sapiens) (UniProt P04637+Q00987). The experiment in a line: Inhibition of MDM2/P53 protein interaction in human HCT116 cells assessed as stabilization of p53 at 7.5 to 30 uM after 24 hrs by western blot analysis. Type of data set: cell-based. The following applies: HCT-116.
Data set [16] has as its system HCT-116. The experiment in a line: Induction of apoptosis in human HCT116 cells assessed as dead cells at 15 uM after 48 hrs by annexin V-FITC/propidium iodide staining-based flow cytometric analysis (reference value: 2%). The format is functional.
Data set [17] deals with HCT-116. Put plainly: Induction of apoptosis in human HCT116 cells assessed as late apoptotic cells at 7.5 uM after 48 hrs by annexin V-FITC/propidium iodide staining-based flow cytometric analysis (reference value: 5.2%). The format is functional.
Data set [18] has as its system HCT-116. Put plainly: Induction of cell cycle arrest in human HCT116 cells assessed as accumulation at G0/G1 phase at 15 uM after 48 hrs by propidium iodide staining-based flow cytometric analysis in presence of RNase A (reference value: 54.3%). Type of data set: functional.
In data set [19] the target is Serine-protein kinase ATM/ATR (Homo sapiens) (UniProt Q13315+Q13535). The experiment in a line: Activation of ATM/ATR in human HCT116 cells assessed as increase in Chk2 phosphorylation at Thr68 at 7.5 to 30 uM after 24 hrs by Western blot analysis. The following applies: HCT-116. Type of data set: cell-based. In a few lines:
as §1

The subject of data set [20] is HCT-116. The experiment in a line: Induction of apoptosis in human HCT116 cells assessed as cleaved caspase 8 level at 30 uM up to 24 hrs by Western blot analysis. The format is functional, cell-based.

Tumour suppressor p53/oncoprotein Mdm2 (Homo sapiens), sequence (P04637 whole entry, looked up): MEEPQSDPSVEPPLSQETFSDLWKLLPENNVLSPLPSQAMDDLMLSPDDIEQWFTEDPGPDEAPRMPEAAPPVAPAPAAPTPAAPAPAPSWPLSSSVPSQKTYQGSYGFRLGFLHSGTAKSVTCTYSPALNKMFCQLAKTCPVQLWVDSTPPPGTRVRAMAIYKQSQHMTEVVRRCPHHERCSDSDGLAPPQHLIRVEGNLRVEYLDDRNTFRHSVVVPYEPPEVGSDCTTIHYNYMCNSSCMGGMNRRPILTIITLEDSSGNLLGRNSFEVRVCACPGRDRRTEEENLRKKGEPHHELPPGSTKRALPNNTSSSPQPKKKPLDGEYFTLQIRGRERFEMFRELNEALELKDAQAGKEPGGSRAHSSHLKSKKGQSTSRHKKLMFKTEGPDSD
Tumour suppressor p53/oncoprotein Mdm2 (Homo sapiens), sequence (Q00987 whole entry, looked up): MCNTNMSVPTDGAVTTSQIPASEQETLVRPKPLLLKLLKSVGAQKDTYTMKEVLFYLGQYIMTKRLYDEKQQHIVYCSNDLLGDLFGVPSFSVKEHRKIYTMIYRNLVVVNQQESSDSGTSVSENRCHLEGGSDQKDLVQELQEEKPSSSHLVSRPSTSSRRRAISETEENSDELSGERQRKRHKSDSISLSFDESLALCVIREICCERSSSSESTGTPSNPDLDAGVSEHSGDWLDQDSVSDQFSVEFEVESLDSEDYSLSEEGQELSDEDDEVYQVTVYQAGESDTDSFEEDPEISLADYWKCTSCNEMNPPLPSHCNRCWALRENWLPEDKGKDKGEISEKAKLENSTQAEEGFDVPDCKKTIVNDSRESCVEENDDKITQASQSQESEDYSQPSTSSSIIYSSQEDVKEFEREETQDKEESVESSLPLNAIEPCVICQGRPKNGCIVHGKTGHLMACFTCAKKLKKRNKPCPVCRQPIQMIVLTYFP

For the compound `O=C/C=C/c1ccc2c(c1)O[C@@H](CO)[C@H](c1ccc(O)c(O)c1)O2` [AMERICANIN A], the result in data set [1], in [6], in data set [8], in [10] and in data set [20] was Active. Further, the Activity in [2] was 9.9%; in [3], “Dose-dependent effect”; in data set [4], “Non-toxic”; in data set [5], “Dose-dependent effect”; in data set [7] it was 20.3%; in data set [11], 52%. Also, the Activity entry was “Dose-dependent effect” in data set [12]; 37.9% in data set [13]; “Dose-dependent effect” in data set [14]; 0.4% in data set [16]; 10.4% in data set [17]; 23.4% in [18]. Further, the Activity result in [19] was “Dose-dependent effect”. Also, in [9], the IC50 came to 12.5 µM. In data set [15], the inhibition result is “Active”.
